Source: ChEMBL document CHEMBL4715828, “Identification of N-benzyltetrahydroisoquinolines as novel anti-neuroinflammatory agents” (2018)
The source made the active and inactive calls. The rule behind the calls is not given here.

What was measured:
[1] = tested on: BV-2; assay: Anti-neuroinflammatory activity in mouse BV2 cells assessed as inhibition of LPS-induced TNF-alpha production by measuring TNF-alpha level at 50 uM preincubated for 1 hr followed by LPS stimulation and measured after 24 hrs by ELISA (reference value: 100 +/- 0%); format: functional; settings: time 25 hrs
How it was run: (§1)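 BV2 murine microglia in DMEM:F-12 (1:1) with 10% heat-inactivated FBS and penicillin/streptomycin, 5% CO2, seeded at 5 x 10^5 cells/mL in 12-well plates and attached overnight. Compound in DMSO (0.1% v/v final) added 1 h before LPS (E. coli O55:B5, 100 ng/mL) for 24 h. Medium centrifuged, then assayed by ELISA. Values are % of LPS, mean ± SEM, three experiments.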

[2] = tested on: BV-2; assay: Anti-neuroinflammatory activity in mouse BV2 cells assessed as inhibition of LPS-induced TNF-alpha production by measuring TNF-alpha level at 1 uM preincubated for 1 hr followed by LPS stimulation and measured after 24 hrs by ELISA (reference value: 100 +/- 0%); format: functional; parameters: scale not given: the % may be the effect or the level left; settings: time 25 hrs; how it was run: as §1
[3] = tested on: Microglia; assay: Anti-neuroinflammatory activity in primary mouse microglia cells assessed as reduction in LPS-induced IL-12p35 mRNA expression at 100 uM preincubated for 1 hr followed by LPS treatment for 2 hrs by qPCR analysis; format: functional, cell-based; settings: time 3.0 hrs
How it was run: (§2)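 Primary microglia come from cortical cells of 1-2-day neonatal mice, grown in DMEM/F12 with 10% FBS and 2 mM glutamine, plus 5 ng/ml GM-CSF from day 3. Cells shaken off at day 13-14, plated at 5 x 10^5 cells/mL and attached overnight. Compound given 1 h before LPS 100 ng/mL for 2 or 4 h, then RNA extracted and qPCR run. Mean ± SEM, three experiments.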

[4] = tested on: Microglia; assay: Anti-neuroinflammatory activity in primary mouse microglia cells assessed as reduction in LPS-induced GM-CSF mRNA expression at 100 uM preincubated for 1 hr followed by LPS treatment for 4 hrs by qPCR analysis; format: functional, cell-based; settings: time 5.0 hrs; how it was run: as §2
[5] = tested on: Microglia; assay: Anti-neuroinflammatory activity in primary mouse microglia cells assessed as reduction in LPS-induced IL-12p40 mRNA expression at 100 uM preincubated for 1 hr followed by LPS treatment for 4 hrs by qPCR analysis; format: functional, cell-based; settings: time 5.0 hrs; how it was run: as §2
[6] = tested on: Microglia; assay: Anti-neuroinflammatory activity in primary mouse microglia cells assessed as reduction in LPS-induced IL6 mRNA expression at 100 uM preincubated for 1 hr followed by LPS treatment for 2 hrs by qPCR analysis; format: functional, cell-based; settings: time 3.0 hrs; how it was run: as §2
[7] = tested on: Microglia; assay: Anti-neuroinflammatory activity in primary mouse microglia cells assessed as reduction in LPS-induced IL-1beta mRNA expression at 100 uM preincubated for 1 hr followed by LPS treatment for 2 hrs by qPCR analysis; format: functional, cell-based; settings: time 3.0 hrs; how it was run: as §2
[8] = tested on: BV-2; assay: Anti-neuroinflammatory activity in mouse BV2 cells assessed as inhibition of LPS-induced IL-6 production preincubated for 1 hr followed by LPS treatment and measured after 24 hrs by ELISA; format: functional, cell-based; settings: dose 25-50 µM, time 25.0 hrs; how it was run: as §1
[9] = tested on: BV-2; assay: Anti-neuroinflammatory activity in mouse BV2 cells assessed as inhibition of LPS-induced TNF-alpha production preincubated for 1 hr followed by LPS treatment and measured after 24 hrs by ELISA; format: functional, cell-based; settings: dose 12-50 µM, time 25.0 hrs; how it was run: as §1
[10] = tested on: Microglia; assay: Anti-neuroinflammatory activity in primary mouse microglia cells assessed as reduction in LPS-induced TNF mRNA expression at 100 uM preincubated for 1 hr followed by LPS treatment for 2 hrs by qPCR analysis; format: functional, cell-based; settings: time 3.0 hrs; how it was run: as §2
[11] = tested on: Microglia; assay: Anti-neuroinflammatory activity in primary mouse microglia cells assessed as reduction in LPS-induced IL-1beta mRNA expression at 100 uM preincubated for 1 hr followed by LPS treatment for 4 hrs by qPCR analysis; format: functional, cell-based; settings: time 5.0 hrs; how it was run: as §2
[12] = tested on: BV-2; assay: Anti-neuroinflammatory activity in mouse BV2 cells assessed as inhibition of LPS-induced nitrite production preincubated for 1 hr followed by LPS treatment and measured after 24 hrs by Griess assay; format: functional, cell-based; settings: dose 6-50 µM, time 25.0 hrs
How it was run: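 BV2 cells seeded at 5 x 10^5 cells/mL in 12-well plates and attached overnight. Compound (0.1% v/v DMSO final) given 1 h before LPS 100 ng/mL for 24 h. Medium centrifuged to remove floating cells, then nitrite read by Griess kit. Mean ± SEM from three experiments.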

[13] = tested on: Microglia; assay: Anti-neuroinflammatory activity in primary mouse microglia cells assessed as reduction in LPS-induced GM-CSF mRNA expression at 100 uM preincubated for 1 hr followed by LPS treatment for 2 hrs by qPCR analysis; format: functional, cell-based; settings: time 3.0 hrs; how it was run: as §2
[14] = tested on: Microglia; assay: Anti-neuroinflammatory activity in primary mouse microglia cells assessed as reduction in LPS-induced IL6 mRNA expression at 100 uM preincubated for 1 hr followed by LPS treatment for 4 hrs by qPCR analysis; format: functional, cell-based; settings: time 5.0 hrs; how it was run: as §2
[15] = tested on: Microglia; assay: Anti-neuroinflammatory activity in primary mouse microglia cells assessed as reduction in LPS-induced IL-23p19 mRNA expression at 100 uM preincubated for 1 hr followed by LPS treatment for 4 hrs by qPCR analysis; format: functional, cell-based; settings: time 5.0 hrs; how it was run: as §2
[16] = tested on: Microglia; assay: Anti-neuroinflammatory activity in primary mouse microglia cells assessed as reduction in LPS-induced IL-12p40 mRNA expression at 100 uM preincubated for 1 hr followed by LPS treatment for 2 hrs by qPCR analysis; format: functional, cell-based; settings: time 3.0 hrs; how it was run: as §2
[17] = tested on: Microglia; assay: Anti-neuroinflammatory activity in primary mouse microglia cells assessed as reduction in LPS-induced IL-12p35 mRNA expression at 100 uM preincubated for 1 hr followed by LPS treatment for 4 hrs by qPCR analysis; format: functional, cell-based; settings: time 5.0 hrs; how it was run: as §2
[18] = tested on: Microglia; assay: Anti-neuroinflammatory activity in primary mouse microglia cells assessed as reduction in LPS-induced IL-23p19 mRNA expression at 100 uM preincubated for 1 hr followed by LPS treatment for 2 hrs by qPCR analysis; format: functional, cell-based; settings: time 3.0 hrs; how it was run: as §2
[19] = tested on: Microglia; assay: Anti-neuroinflammatory activity in primary mouse microglia cells assessed as reduction in LPS-induced TNF mRNA expression at 100 uM preincubated for 1 hr followed by LPS treatment for 4 hrs by qPCR analysis; format: functional, cell-based; settings: time 5.0 hrs; how it was run: as §2

Row | SMILES | TNF-alpha level (% of LPS control) [1] [%] | also measured
1 | COc1ccc(CC2c3cc4c(cc3CC[N+]2(C)C)OCO4)cc1OC.[I-] (centres undefined) | 97 | 
2 | COc1ccc(CN2CCc3cc4c(cc3C2)OCO4)cc1 | 88 | 
3 | COc1cccc(CN2CCc3cc4c(cc3C2)OCO4)c1 | 78 | 
4 | COc1ccc2c(c1)CCN(Cc1c(OC)cccc1OC)C2 | 64 | 
5 | COc1ccc2c(c1)CN(Cc1c(OC)cccc1OC)CC2 | 82 | 
6 | COc1cc(CN2CCc3cc4c(cc3C2)OCO4)cc(OC)c1 | 89 | 
7 | COc1ccc(CC2NCCc3cc4c(cc32)OCO4)cc1OC (centres undefined) | 77 | 
8 | COc1ccc2cc3[n+](cc2c1OC)CCc1cc2c(cc1-3)OCO2.[Cl-] [BERBERINE CHLORIDE] |  | Activity [2]: 25%
9 | c1ccc(CN2CCc3cc4c(cc3C2)OCO4)cc1 | 90 | 
10 | COc1cccc(CN2CCc3cc4c(cc3C2)OCO4)c1OC | 61 | 
11 | COc1ccc2c(c1OC)C[N+]1(Cc3ccccc3)CCc3cc4c(cc3C1C2)OCO4.[Br-] (centres undefined) | 22 | 
12 | COc1ccccc1CN1CCc2cc3c(cc2C1)OCO3 | 78 | 
13 | COc1cccc(OC)c1CN1CCc2ccccc2C1 | 78 | 
14 | COc1ccc2c(c1OC)CN1CCc3cc4c(cc3C1C2)OCO4 (centres undefined) [TETRAHYDROBERBERINE] | 45 | 
15 | COc1cccc(OC)c1CN1CCc2cc3c(cc2C1)OCO3 | 39 | Activity [3]: Active; Activity [4]: Active; Activity [5]: inactive; Activity [6]: Active; Activity [7]: Active; Activity [8]: Dose-dependent effect; Activity [9]: Dose-dependent effect; Activity [10]: inactive; Activity [11]: Active; Activity [12]: Dose-dependent effect; Activity [13]: Active; Activity [14]: Active; Activity [15]: Active; Activity [16]: inactive; Activity [17]: Active; Activity [18]: Active; Activity [19]: inactive
16 | Clc1cccc(Cl)c1CN1CCc2cc3c(cc2C1)OCO3 | 107 | 
17 | COc1ccc(CN2CCc3cc4c(cc3C2)OCO4)c(OC)c1 | 103 | 
18 | COc1cccc(CN2CCc3ccccc3C2)c1OC | 95 | 
19 | FC(F)(F)c1ccc(CN2CCc3cc4c(cc3C2)OCO4)cc1 | 102 | 
20 | COc1cccc(OC)c1C(=O)N1CCc2cc3c(cc2C1)OCO3 | 73 | 
21 | COc1ccc(CC2c3cc4c(cc3CCN2C)OCO4)cc1OC (centres undefined) | 77 | 
22 | Cc1cccc(C)c1CN1CCc2cc3c(cc2C1)OCO3 | 101 | 
